Screening data from PubChem.
An excerpt weighted towards active compounds, which were near 2.4% of everything screened.
DAGLB inh: diacylglycerol lipase beta (human) inhibition; Q8NCG7; HEK293T DAGLB membrane lysate, EnzChek fluorogenic substrate; inhibition, % at 5.17 µM; hit rate 0.059% among 340,000; in the data active = inhibition above about 34%;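 note: 0% = enzyme with vehicle and 100% = wells lacking enzyme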
beta cell repl: MIN6 beta-cell proliferation induction. MIN6 cells proliferation, ATPlite luminescence, 48 h; cells starved in 0.2% serum; 100% = growth in 10% serum. proliferation, % at 10 µM. hit rate 0.29% among 330,000;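 active = compounds whose signal lies at least 3.5 SD above the mean of all wells on their plate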;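 note: 0% = DMSO-treated cells in low-serum medium and 100% = 10% serum control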
Myeloid diff MLP: compounds promoting myeloid differentiation | ER-HoxA9 myeloid progenitors, lysozyme-GFP differentiation, flow cytometry | calls only at 10 µM | hit rate 1% among 360,000 | AID 624256;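 active = normalized GFP-positive differentiation at or above the plate's own cutoff, the solvent-only control mean plus 3 SD; inconclusive = no clear call, values can overlap the other calls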;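 note: cells exposed to compound for four days before flow analysis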
MT1-MMP act inh: inhibitors of human MT1-MMP activation. hit rate 0.061% among 360,000. P50281. HT1080 RFP-PRO-GFP cells, GFP/RFP ratio fluorescence, overnight; percent of plate control window, DMSO zero. GFP/RFP ratio change, % at 20 µM;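 active = GFP/RFP ratio change of at least 30% with cell ATP level not reduced by more than half and red fluorescence within 50% of control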
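Material: RFP-PRO-GFP reporter HT1080 cells. Dosing: single-point 20 µM compound, 1% DMSO. Controls: DMSO and RFP-L50D-GFP cell wells. Timing: cells overnight before dosing, compound overnight, 37 °C, 5% CO2. Measure: GFP/RFP fluorescence ratio.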
CendR NRP1 mod: modulators of CendR peptide binding to human neuropilin-1. FAM-RPARPAR peptide binding to NRP-1, fluorescence polarization. inhibition, % at 25 µM. hit rate 0.85% among 360,000;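 active = inhibition or corrected inhibition above about 18%, plus a signal ratio from 0.5 to 1.5, limit read from the data, passing the limit was not always enough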
SENP1 inh: SENP1 (human) catalytic domain inhibition; recombinant SENP1 catalytic domain, CyPet-SUMO1-YPet FRET cleavage; AID 624204; Q9P0U3; hit rate 0.21% among 360,000; inhibition, % at 10 µM;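 active = inhibition at least 30% at 10 µM, raw YFP signal under a set limit, fluorescence ratio 0.5 to 1.5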;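 note: 0% = enzyme with DMSO and 100% = no enzyme wells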
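System: Recombinant human SENP1 catalytic domain, His6-tagged | Incubation: Enzyme reaction for 50 min at room temperature, dark | Medium: Tris pH 8 with BME, BSA, NP40 and catalase | Also added: 25 nM SUMO1 FRET substrate | Compound: 10 µM single point, 0.5% DMSO | Measured by: FRET fluorescence in CFP and YFP emission channels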
SENP1 inh conf: confirmation of human SENP1 SUMO protease inhibitors; shares compounds with SENP1 inh; recombinant SENP1, CyPet-SUMO1-YPet FRET cleavage; inhibition, % at 10 µM; hit rate 34% among 520; in the data active = inhibition mostly above about 35%, no sharp cut-off; inactive = mostly below about 32%;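 note: 0% = enzyme with DMSO and 100% = no enzyme control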
SENP1 kin conf: SENP1 (human) inhibition, kinetic confirmation. shares compounds with SENP1 inh. recombinant SENP1, CyPet-SUMO1-YPet FRET kinetic cleavage. inhibition, % at 10 µM. hit rate 26% among 520. AID 651690; in the data active = inhibition mostly above about 32%, no sharp cut-off; inactive = mostly below about 29%;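 note: 0% = DMSO with enzyme and 100% = no enzyme substrate only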
Active calls of the source: *; i = inactive; ? = inconclusive; . = no result given; + = active, no number.

SMILES	DAGLB inh	beta cell repl	Myeloid diff MLP	MT1-MMP act inh	CendR NRP1 mod	SENP1 inh	SENP1 inh conf	SENP1 kin conf
Cc1ccccc1N=C/C=C1/C=C(c2ccccc2)OC(C)(C)O1	-1	-3	i	-10	-3	-26	.	.
Cc1oc(-c2ccccc2)cc1C(=O)NCc1ccncc1	0	-3	i	4	17	4	.	.
Cc1ccc2nc(SCC(=O)Nc3ccccc3N3CCOCC3)c(C#N)cc2c1	-2	0	?	-77	-9	33*	-11	-12
COc1ccc(-c2c(O)c(C#N)c(-c3ccccc3)n(-c3ccc(OC)cc3)c2=O)cc1	-2	0	i	10	-11	78*	2	5
Cc1ccccc1-n1cc(C(=O)c2cc(Cl)ccc2O)cc(C#N)c1=O	-1	0	i	-29	-50	43*	35	24
CCOC(=O)CNC(=O)C1Cc2ccccc2CN1S(=O)(=O)c1cccs1 (stereo unspecified)	-1	7	i	2	-1	0	.	.
CCN1CCN(C(=O)C23CCC(C)(C(=O)C2Br)C3(C)C)CC1 (stereo unspecified)	1	-2	i	2	8	1	.	.
CCCN(CCC)C(=O)CC(c1ccccc1)c1ccc(C)cc1O (stereo unspecified)	-2	-3	i	-13	-3	0	.	.
O=C(NCC(c1ccco1)N1CCN(c2ccccc2F)CC1)C(=O)NC1CCCC1 (stereo unspecified)	-3	1	i	-2	0	-1	.	.
Cc1c(Cl)cccc1NC(=S)N1CCN(Cc2ccc3c(c2)OCO3)CC1	-1	-3	i	4	-6	-1	.	.
COc1ccc(-c2cnnc(N/N=C/c3ccc(-c4ccc([N+](=O)[O-])cc4)o3)n2)cc1	-1	.	.	-3	21	36*	-2	9
O=C(NCC(F)(F)F)c1ccc(S(=O)(=O)Nc2ccccc2N2CCCC2)cc1	0	-1	i	-10	-48	30*	-2	-7
COc1ccc(/C=C2\SC(=S)N(CCC(=O)NC3=NCCS3)C2=O)cc1OC	2	-4	i	-9	-87	53*	9	17
COc1ccccc1N1CCN(C(=S)Nc2ccc(F)cc2)CC1	0	1	.	5	12	10	.	.
CCSC1=N/C(=C\C=C2/Oc3ccccc3N2CC)C(=O)S1	4	-5	+	-77	-191	43*	28	17
CCOc1cccc(/C=C2\NC(=S)N(c3ccccc3)C2=O)c1O	5	-5	i	2	-3	48*	45*	18
CN(CC(=O)N(C)CC(=O)Nc1c(Cl)cccc1Cl)Cc1ccccc1F	0	3	i	3	-11	0	.	.
O=C(Nc1ccc(Cl)cc1)Nc1nnc(-c2ccncc2)s1	3	.	.	-9	-28	-151	.	.
C[C@@H]1CN([C@@H](C)CO)C(=O)CCCn2nncc2CO[C@H]1CN(C)S(=O)(=O)c1cn(C)cn1	-1	.	i	1	-7	0	.	.
COc1cccc(CN(C)C(=O)CN2C(=O)NC(c3ccccc3)(c3ccccc3)C2=O)c1	0	-4	i	-3	0	0	.	.
Cc1cc(NC(=O)CSc2nc3ccccc3cc2C#N)no1	-4	-2	i	-36	-27	55*	60*	50*
CC(NC(=O)c1ccc(NC(=O)CC2SC(N3CCCC3)=NC2=O)cc1)c1ccc(S(N)(=O)=O)cc1 (stereo unspecified)	-2	4	i	2	-6	0	.	.
Cc1cc(N2CCN(c3nc(-c4ccc([N+](=O)[O-])cc4)cs3)CC2)c2ccccc2n1	1	-7	i	.	2	45*	15	14
COc1ccc(N2C(=O)C3C(C2=O)C(C(=O)c2ccc(Cl)cc2)N2CCCC32)cc1 (stereo unspecified)	-1	3	i	-36	-36	71*	77*	50*
O=C1C=C(c2cccc(Cl)c2O)C[C@@H](c2ccc(Cl)cc2)C1	-6	-6	i	-4	-10	58*	99*	76*
SMILES	DAGLB inh	beta cell repl	Myeloid diff MLP	MT1-MMP act inh	CendR NRP1 mod	SENP1 inh	SENP1 inh conf	SENP1 kin conf
CSc1c(C#N)c(N)nc2sc(C(=O)c3ccccc3)c(N)c12	-3	-4	i	.	-37	65*	57*	40*
CCCN(CCC)C(=O)Cn1c(=O)c2sccc2n2c(=S)sc(-c3ccccc3)c12	-1	-4	+	-15	42*	66*	47*	30
O=C1C2=C(SCCS2)C(=O)N1c1ccccc1	-5	5	i	-5	3	36*	21	29
O=C(CC(Nc1ccccc1)C(=O)O)c1ccccc1 (stereo unspecified)	5	0	i	-13	-5	-13	.	.
O=C1c2cc(Cl)ccc2-c2c(O)cc(Cl)cc21	11	.	i	-5	-18	49*	19	15
O=C(NN1C(=O)C2C3C=CC(C3)C2C1=O)c1ccccc1 (stereo unspecified)	-1	-1	i	-1	1	3	.	.
OC[C@@H]1CN(Cc2cccc(C(F)(F)F)c2)C[C@H](n2cnc3c(NCc4ccncc4)ncnc32)O1	.	.	i	0	-10	-7	.	.
CCC1CCCCN1CCCNS(=O)(=O)c1ccc2c(c1)oc(=O)n2C (stereo unspecified)	-1	-3	i	-21	-39	31*	19	7
CC(NS(=O)(=O)c1ccc2c(c1)oc(=O)n2C)c1ccccc1 (stereo unspecified)	-1	0	i	-25	-24	34*	12	15
CCOC(=O)NC(=O)CSc1nc(C)cc(C(F)(F)F)c1C#N	-5	-2	+	-29	-48	39*	9	13
Cc1cccc2sc(NC(=O)CN3C(=O)NC4(CCCC4)C3=O)nc12	-1	-3	i	-1	4	2	.	.
O=[N+]([O-])c1cccc(/C=N\N=C2c3ccccc3-c3ccccc32)c1O	2	-4	i	-4	12	2	.	.
